Experimental data from ChEMBL document CHEMBL1142076, “Expression of immunomodulatory genes in human monocytes induced by voriconazole in the presence of Aspergillus fumigatus” (2007).
The source made the active and inactive calls. The rule behind the calls is not given here.

Columns and labels:
THP-1 [1] = assay: Increase in IL1-beta production in THP1 cells stimulated with Aspergillus fumigatus hyphae at 0.1 ug/ml after 6 hrs; assay type: functional, cell-based; conditions: Homo sapiens
In short: (§1)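 PMA-primed THP-1 cells (1 × 10^6/ml) incubated 6 h at 37°C with hyphal fragments (E:T 10:1) with or without 0.1 μg/ml VRC. Supernatant IL-1β, TNF-α, IL-12, MCP-1 and MIP-1β measured by sandwich ELISA in duplicate at 450/540 nm. Five independent experiments, means ± SEM; ANOVA with Dunnett's test against untreated cells.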

THP-1 [2] = assay: Effect on CCL4 gene expression in THP1 cells treated with Aspergillus fumigatus hyphae after 6 hrs by cDNA array hybridization relative to control; assay type: functional, Homo sapiens
In short: (§2)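 THP-1 cells primed with 10 ng/ml PMA for 6 h, rested 22 h, then exposed 6 h at 37°C to sonicated, nonviable AF 4215 hyphal fragments (E:T 10:1) with or without 0.1 μg/ml VRC. Total RNA (4 μg) reverse-transcribed to biotin-labelled cDNA and hybridised to a 96-gene inflammatory cytokine/receptor nylon array. Chemiluminescent read-out normalised to GAPDH; fold change against untreated cells; >2.5-fold counted significant; three independent arrays.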

Aspergillus fumigatus [3] = assay: Antifungal activity against Aspergillus fumigatus hyphae incubated with THP1 cells assessed as hyphal damage at 0.1 ug/ml after 6 hrs by XTT assay; assay type: functional, THP-1
In short: (§3)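 A. fumigatus AF 4215 hyphae grown 16 h at 37°C in yeast nitrogen base with 2% glucose, then medium changed to RPMI 1640 + 10% heat-inactivated FCS. PMA-induced THP-1 cells added at E:T 10:1, VRC at 0.1 μg/ml, or both, 6 h at 37°C, 5% CO2. THP-1 lysed with water. XTT 0.25 mg/ml plus coenzyme Q0 40 μg/ml, 1 h. OD 450/690 nm; damage = (1 − X/C)×100 against hyphae-only wells; duplicates.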

THP-1 [4] = assay: Effect on IL11 gene expression in THP1 cells treated with Aspergillus fumigatus hyphae after 6 hrs by cDNA array hybridization; assay type: functional, Homo sapiens; in short: as §2
THP-1 [5] = assay: Effect on CCL21 gene expression in THP1 cells treated with Aspergillus fumigatus hyphae after 6 hrs by cDNA array hybridization relative to control; assay type: functional, Homo sapiens; in short: as §2
THP-1 [6] = assay: Increase in IL12 production in THP1 cells stimulated with Aspergillus fumigatus hyphae at 0.1 ug/ml after 6 hrs; assay type: functional, cell-based; conditions: Homo sapiens; in short: as §1
THP-1 [7] = assay: Effect on TNFA gene expression in THP1 cells treated with Aspergillus fumigatus hyphae by RT-PCR; assay type: functional, Homo sapiens
In short: (§4)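 THP-1 cells PMA-primed and exposed to hyphal fragments (E:T 10:1) with or without 0.1 μg/ml VRC. One-step RT-PCR on 0.5 μg total RNA with M-MuLV: 48°C 30 min, then 30 cycles of 94°C 15 s, 53°C 30 s, 72°C 1 min. Products run on 1.5% agarose and quantified by densitometry after normalisation to an internal control; three independent experiments.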

THP-1 [8] = assay: Effect on CCL15 gene expression in THP1 cells treated with Aspergillus fumigatus hyphae after 6 hrs by cDNA array hybridization relative to control; assay type: functional, Homo sapiens; in short: as §2
THP-1 [9] = assay: Effect on CCL2 gene expression in THP1 cells treated with Aspergillus fumigatus hyphae after 6 hrs by cDNA array hybridization relative to control; assay type: functional, Homo sapiens; in short: as §2
THP-1 [10] = assay: Decrease in MCP1 production in THP1 cells stimulated with Aspergillus fumigatus hyphae at 0.1 ug/ml after 6 hrs; assay type: functional, cell-based; conditions: Homo sapiens; in short: as §1
THP-1 [11] = assay: Decrease in MIP1-beta production in THP1 cells stimulated with Aspergillus fumigatus hyphae at 0.1 ug/ml after 6 hrs; assay type: functional, cell-based; conditions: Homo sapiens; in short: as §1
THP-1 [12] = assay: Effect on IL12A gene expression in THP1 cells treated with Aspergillus fumigatus hyphae after 6 hrs by cDNA array hybridization; assay type: functional, Homo sapiens; in short: as §2
THP-1 [13] = assay: Effect on IFN-gamma gene expression in THP1 cells treated with Aspergillus fumigatus hyphae after 6 hrs by cDNA array hybridization; assay type: functional, Homo sapiens; in short: as §2
Aspergillus fumigatus [14] = assay: Antifungal activity against Aspergillus fumigatus hyphae assessed as hyphal damage at 0.1 ug/ml after 6 hrs by XTT assay; assay type: functional; in short: as §3
THP-1 [15] = assay: Increase in TNFalpha production in THP1 cells stimulated with Aspergillus fumigatus hyphae at 0.1 ug/ml after 6 hrs; assay type: functional, cell-based; conditions: Homo sapiens; in short: as §1
THP-1 [16] = assay: Effect on IL16 gene expression in THP1 cells treated with Aspergillus fumigatus hyphae after 6 hrs by cDNA array hybridization; assay type: functional, Homo sapiens; in short: as §2
THP-1 [17] = assay: Effect on CXCL6 gene expression in THP1 cells treated with Aspergillus fumigatus hyphae after 6 hrs by cDNA array hybridization relative to control; assay type: functional, Homo sapiens; in short: as §2
THP-1 [18] = assay: Effect on TNFA gene expression in THP1 cells treated with Aspergillus fumigatus hyphae after 6 hrs by cDNA array hybridization; assay type: functional, Homo sapiens; in short: as §2
THP-1 [19] = assay: Effect on IL12B gene expression in THP1 cells treated with Aspergillus fumigatus hyphae after 6 hrs by cDNA array hybridization; assay type: functional, Homo sapiens; in short: as §2
THP-1 [20] = assay: Effect on CXCL13 gene expression in THP1 cells treated with Aspergillus fumigatus hyphae after 6 hrs by cDNA array hybridization relative to control; assay type: functional, Homo sapiens; in short: as §2
THP-1 [21] = assay: Effect on CCL2 gene expression in THP1 cells treated with Aspergillus fumigatus hyphae by RT-PCR; assay type: functional, Homo sapiens; in short: as §4
THP-1 [22] = assay: Effect on IL1R1 gene expression in THP1 cells treated with Aspergillus fumigatus hyphae after 6 hrs by cDNA array hybridization; assay type: functional, Homo sapiens; in short: as §2
THP-1 [23] = assay: Effect on CCL4 gene expression in THP1 cells treated with Aspergillus fumigatus hyphae by RT-PCR; assay type: functional, Homo sapiens; in short: as §4
THP-1 [24] = assay: Effect on CCL5 gene expression in THP1 cells treated with Aspergillus fumigatus hyphae after 6 hrs by cDNA array hybridization relative to control; assay type: functional, Homo sapiens; in short: as §2
THP-1 [25] = assay: Effect on CCL11 gene expression in THP1 cells treated with Aspergillus fumigatus hyphae after 6 hrs by cDNA array hybridization relative to control; assay type: functional, Homo sapiens; in short: as §2
THP-1 [26] = assay: Effect on TGFB1 gene expression in THP1 cells treated with Aspergillus fumigatus hyphae after 6 hrs by cDNA array hybridization; assay type: functional, Homo sapiens; in short: as §2
CCL16 (Homo sapiens) = assay: Effect on CCL16 gene expression in THP1 cells treated with Aspergillus fumigatus hyphae after 6 hrs by cDNA array hybridization relative to control
THP-1 [27] = assay: Effect on CCL3 gene expression in THP1 cells treated with Aspergillus fumigatus hyphae after 6 hrs by cDNA array hybridization relative to control; assay type: functional, Homo sapiens; in short: as §2
THP-1 [28] = assay: Effect on CCL20 gene expression in THP1 cells treated with Aspergillus fumigatus hyphae after 6 hrs by cDNA array hybridization relative to control; assay type: functional, Homo sapiens; in short: as §2
THP-1 [29] = assay: Effect on CCL7 gene expression in THP1 cells treated with Aspergillus fumigatus hyphae after 6 hrs by cDNA array hybridization relative to control; assay type: functional, Homo sapiens; in short: as §2

With `C[C@@H](c1ncncc1F)[C@](O)(Cn1cncn1)c1ccc(F)cc1F` [VORICONAZOLE] the Activity (THP-1 [1]) was “Active”, the Fold change (THP-1 [2]) was 5.2 and the Activity (Aspergillus fumigatus [3]) was 42.11%. For the same compound, the Fold change (THP-1 [4]) was 6.4, the Fold change (THP-1 [5]) was -2.6 and the Activity (THP-1 [6]) was “Active”. It also gave a Fold change (THP-1 [7]) of 2.6, a Fold change (THP-1 [8]) of 10.1 and a Fold change (THP-1 [9]) of -2.4. The Activity (THP-1 [10]) was “Active”, the Activity (THP-1 [11]) was “Active” and the Fold change (THP-1 [12]) was -3.3. For the same compound, the Fold change (THP-1 [13]) was 3.3, the Activity (Aspergillus fumigatus [14]) was 26.77% and the Activity (THP-1 [15]) was “Active”. It also gave a Fold change (THP-1 [16]) of -7.7, a Fold change (THP-1 [17]) of 3.5 and a Fold change (THP-1 [18]) of 3.1. The Fold change (THP-1 [19]) was -6, the Fold change (THP-1 [20]) was 7 and the Fold change (THP-1 [21]) was -3. It also gave a Fold change (THP-1 [22]) of 6.3, a Fold change (THP-1 [23]) of 4 and a Fold change (THP-1 [24]) of 17.7. For the same compound, the Fold change (THP-1 [25]) was 2.5, the Fold change (THP-1 [26]) was 5.9 and the Fold change (CCL16 (Homo sapiens)) was 0.04. For the same compound, the Fold change (THP-1 [27]) was 19.3, the Fold change (THP-1 [28]) was -2.5 and the Fold change (THP-1 [29]) was 11.3.
